Here are results for 12 compounds from ChEMBL document CHEMBL1133108, “Neurosteroid analogues. 8. Structure-activity studies of N-acylated 17a-aza-D-homosteroid analogues of the anesthetic steroids (3alpha, 5alpha)- and (3alpha,5beta)-3-hydroxypregnan-20-one” (J Med Chem, 2000).

What is called pIC50 is the IC50 on a negative log10 scale, so that one unit is a factor of ten. Higher therefore signals a low IC50.

The structures appear in SMILES notation. pIC50: −log10 of the molar value.

For assay [1], the target named is T1, GABA-A receptor; alpha-1/beta-2/gamma-2 (Rattus norvegicus) (UniProt P18508+P62813+P63138). The experiment in a line: Electrophysiological effect on rat alpha-1-beta-2-gamma-2 GABA-A receptor subunits expressed in xenopus laevis oocytes at 10 uM in the absence of GABA. The following applies: Oocyte. Format: functional, cell-based. An outline of the steps:
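Rat α1β2γ2 GABAA receptors are expressed in Xenopus oocytes. Steroid at 10 μM is applied alone, without GABA, and the directly gated current is measured. The value is the ratio of steroid-only current to the 2 μM GABA control current. N = 3–6 (12 for one reference steroid), mean ± SEM.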

In assay [2] the target is T1, GABA-A receptor; alpha-1/beta-2/gamma-2 (Rattus norvegicus). The experiment in a line: Electrophysiological effect on rat alpha-1-beta-2-gamma-2 GABA-A receptor subunits expressed in xenopus laevis oocytes at 10 uM. Format: functional, cell-based. Conditions: Oocyte. The gist of the method:
(§1)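 Oocytes express rat α1β2γ2 GABAA receptors. The control response uses 2 μM GABA. Steroid is co-applied at 0.1, 1 or 10 μM. The value is the ratio of current with steroid to current without it. N = 3–6 (12 for one reference steroid), mean ± SEM. These are not full concentration-response curves.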

Assay [3] has as its target GABA-A receptor; anion channel. The experiment in a line: Displacement of […]-tert-butylbicyclophosphorothionate (TBPS) from Gamma-aminobutyric acid A (GABA-A) receptor of rat brain membranes. It is filed as cell membranes, Membrane. An outline of the steps: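 Noncompetitive displacement of [35S]TBPS from the picrotoxin site in rat brain membranes. Full concentration-response curves were fitted for IC50. Data come from duplicate experiments, each run in triplicate, with mean ± SEM reported. Hill coefficients are given.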

Assay [4] has as its target T1, GABA-A receptor; alpha-1/beta-2/gamma-2 (Rattus norvegicus). As to the kind of experiment: Electrophysiological effect on rat alpha-1-beta-2-gamma-2 GABA-A receptor subunits expressed in xenopus laevis oocytes at 0.1 uM. It is filed as functional, cell-based. Conditions: Oocyte. An outline of the steps:
as §1

For assay [5] the target is unchanged. As to the kind of experiment: Electrophysiological effect on rat alpha-1-beta-2-gamma-2 GABA-A receptor subunits expressed in xenopus laevis oocytes at 1 uM. Format: functional, cell-based. The following applies: Oocyte. An outline of the steps: as §1

With `C[C@@]1(O)CC[C@]2(C)C3CC[C@@]4(C)C(CCCN4C(=O)CO)C3CC[C@H]2C1` (some centres undefined), the Activity was determined as 0.2 in assay [1], 6.5 in assay [2], 1 in assay [4] and 1.22 in assay [5]. This compound also had a pIC50 in assay [3] of 6.26.
On the same counts, the results for `C[C@]12CCC3C(CC[C@@H]4C[C@H](O)CC[C@]34C)C1CCCN2C(=O)CO` (some centres undefined) are 0.1, 3.87, 1.36, 1.57 and 6.03.
On the same counts, the results for `C[C@]12CC[C@@H](O)C[C@@H]1CC[C@@H]1[C@@H]2CC[C@]2(C)[C@@H](C(=O)CO)CC[C@@H]12` are 1.67, 11.8, 1.3, 4.55 and 7.41.
As for `C[C@]12CC[C@@H](O)C[C@H]1CC[C@@H]1[C@@H]2CC[C@]2(C)[C@@H](C(=O)CO)CC[C@@H]12`, the Activity was determined as 0.19 in assay [1], 5.43 in assay [2], 1.21 in assay [4] and 2.37 in assay [5]. The pIC50 in assay [3] is 6.92.
Consider `CC(=O)[C@H]1CC[C@H]2[C@@H]3CC[C@H]4C[C@H](O)CC[C@]4(C)[C@H]3CC[C@]12C` [BREXANOLONE], for which the Activity is 0.37 in assay [1], 9.65 in assay [2], 1.26 in assay [4] and 3.89 in assay [5]. The pIC50 in assay [3] is 7.13.
In the case of `CC(=O)N1CCCC2C3CC[C@@H]4C[C@H](O)CC[C@]4(C)C3CC[C@@]21C` (some centres undefined), the Activity in assay [1] came to 0.01; in assay [2], 1.18; in assay [4] it was 1.37; in assay [5], 1.04.
As to `C[C@]12CCC3C(CC[C@@H]4C[C@H](O)CC[C@]34C)C1CCCN2C(=O)C(F)(F)F` (some centres undefined), the Activity in assay [1] is 0.02; in assay [2] it was 1.12; in assay [4], 0.98; in assay [5], 0.96. Further, the pIC50 in assay [3] was 5.21.
On the same counts, the results for `CC(=O)[C@H]1CC[C@H]2[C@@H]3CC[C@@H]4C[C@H](O)CC[C@]4(C)[C@H]3CC[C@]12C` [ELTANOLONE] are 0.01, 4.3, 0.97, 1.92 and 7.15.
On the same counts, the results for `C[C@]12CCC3C(CC[C@H]4C[C@H](O)CC[C@]34C)C1CCCN2C(=O)CO` (some centres undefined) are 0.49, 8.09, 1.17, 1.73 and 7.35.
Taken in the same sequence, the figures for `CC(=O)N1CCCC2C3CC[C@H]4C[C@H](O)CC[C@]4(C)C3CC[C@@]21C` (some centres undefined) were 0.05, 3.74, 1.21, 1.66 and 6.70.
`CC(=O)N1CCCC2C3CC[C@H]4C[C@](C)(O)CC[C@]4(C)C3CC[C@@]21C` (some centres undefined): the Activity in assay [1] is 0.05; in assay [2], 1.99; in assay [4], 0.96; in assay [5] it was 1.04. The compound further had a pIC50 in assay [3] of 5.58.
Regarding `C[C@]12CCC3C(CC[C@H]4C[C@H](O)CC[C@]34C)C1CCCN2C(=O)C(F)(F)F` (some centres undefined), the Activity in assay [1] was 0.5; in assay [2] it was 10.1; in assay [4], 1.11; in assay [5] it was 1.91. In assay [3], the pIC50 is 6.37.
